Results published in ChEMBL document CHEMBL4406845, “Synthesis of benzotriazoles derivatives and their dual potential as α-amylase and α-glucosidase inhibitors in vitro: Structure-activity relationship, molecular docking, and kinetic studies” (Eur J Med Chem, 2019).

Key:
Alpha glucosidase = Alpha glucosidase (Homo sapiens, UniProt O43451+P10253+P14410+Q2M2H8); experiment: Inhibition of alpha-glucosidase (unknown origin); assay type: protein assay
Alpha amylase = biological target: T1, Alpha amylase (Homo sapiens, UniProt P0DUB6); experiment: Inhibition of alpha-amylase (unknown origin) using starch as substrate preincubated for 10 mins followed by substrate addition and measured after 10 mins by dinitrosalicylic acid reagent based assay
T1 sequence (P0DUB6 whole entry): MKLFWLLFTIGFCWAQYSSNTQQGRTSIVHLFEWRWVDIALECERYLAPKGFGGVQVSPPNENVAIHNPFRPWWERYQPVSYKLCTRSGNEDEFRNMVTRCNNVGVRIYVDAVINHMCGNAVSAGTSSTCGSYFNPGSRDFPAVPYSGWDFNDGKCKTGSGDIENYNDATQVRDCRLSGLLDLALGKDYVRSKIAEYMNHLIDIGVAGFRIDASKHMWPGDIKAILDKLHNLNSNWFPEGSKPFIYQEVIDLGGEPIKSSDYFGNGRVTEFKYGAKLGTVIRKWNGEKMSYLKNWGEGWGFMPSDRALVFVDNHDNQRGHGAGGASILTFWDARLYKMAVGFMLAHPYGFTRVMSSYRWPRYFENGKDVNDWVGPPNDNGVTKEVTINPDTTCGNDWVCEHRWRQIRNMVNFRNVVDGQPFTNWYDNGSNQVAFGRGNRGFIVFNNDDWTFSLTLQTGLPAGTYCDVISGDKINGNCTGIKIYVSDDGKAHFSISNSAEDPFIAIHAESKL

[1] = tested on: O=C(Cn1nnc2ccccc21)c1cccc([N+](=O)[O-])c1; experiment: (§1) Non-competitive inhibition of alpha-glucosidase (unknown origin) assessed as substrate Km using p-nitrophenyl-R-D-maltoside as substrate incubated for 30 mins at 1 min interval by ELISA-based Lineweaver-burk plot analysis; assay type: protein assay; conditions: Homo sapiens
[2] = tested on: O=C(c1ccc(Br)cc1)n1nnc2ccccc21; experiment: as §1; assay type: protein assay; conditions: Homo sapiens
[3] = tested on: O=C(Cn1nnc2ccccc21)c1ccccc1O; experiment: as §1; assay type: protein assay; conditions: Homo sapiens
[4] = tested on: O=C(c1cccc(Cl)c1)n1nnc2cc(Cl)c(Cl)cc21; experiment: as §1; assay type: protein assay; conditions: Homo sapiens
[5] = tested on: Cc1ccc(C(=O)n2nnc3cc(Cl)c(Cl)cc32)cc1C; experiment: as §1; assay type: protein assay; conditions: Homo sapiens
[6] = tested on: CCCCOc1ccc(C(=O)n2nnc3ccccc32)cc1; experiment: as §1; assay type: protein assay; conditions: Homo sapiens
[7] = tested on: Cc1cc(C(=O)n2nnc3ccccc32)cc(C)c1C; experiment: as §1; assay type: protein assay; conditions: Homo sapiens
[8] = tested on: COc1ccc(C(=O)Cn2nnc3cc(C)c(C)cc32)cc1; experiment: as §1; assay type: protein assay; conditions: Homo sapiens
[9] = tested on: Cc1cc2nnn(C(=O)c3ccccc3)c2cc1C; experiment: as §1; assay type: protein assay; conditions: Homo sapiens
[10] = tested on: O=C(Cn1nnc2ccccc21)c1cccc([N+](=O)[O-])c1; experiment: (§2) Non-competitive inhibition of alpha-glucosidase (unknown origin) assessed as substrate Vmax using p-nitrophenyl-R-D-maltoside as substrate incubated for 30 mins at 1 min interval by ELISA-based Lineweaver-burk plot analysis; assay type: protein assay; conditions: Homo sapiens
[11] = tested on: O=C(c1ccc(Br)cc1)n1nnc2ccccc21; experiment: as §2; assay type: protein assay; conditions: Homo sapiens
[12] = tested on: O=C(Cn1nnc2ccccc21)c1ccccc1O; experiment: as §2; assay type: protein assay; conditions: Homo sapiens
[13] = tested on: O=C(c1cccc(Cl)c1)n1nnc2cc(Cl)c(Cl)cc21; experiment: as §2; assay type: protein assay; conditions: Homo sapiens
[14] = tested on: Cc1ccc(C(=O)n2nnc3cc(Cl)c(Cl)cc32)cc1C; experiment: as §2; assay type: protein assay; conditions: Homo sapiens
[15] = tested on: CCCCOc1ccc(C(=O)n2nnc3ccccc32)cc1; experiment: as §2; assay type: protein assay; conditions: Homo sapiens
[16] = tested on: Cc1cc(C(=O)n2nnc3ccccc32)cc(C)c1C; experiment: as §2; assay type: protein assay; conditions: Homo sapiens
[17] = tested on: COc1ccc(C(=O)Cn2nnc3cc(C)c(C)cc32)cc1; experiment: as §2; assay type: protein assay; conditions: Homo sapiens
[18] = tested on: Cc1cc2nnn(C(=O)c3ccccc3)c2cc1C; experiment: as §2; assay type: protein assay; conditions: Homo sapiens
[19] = tested on: Cc1cc2nnn(CC(=O)c3ccc(Cl)cc3)c2cc1C; experiment: (§3) Competitive inhibition of alpha-amylase (unknown origin) assessed as substrate Km using p-nitrophenyl-R-D-maltoside as substrate incubated for 30 mins by ELISA-based Lineweaver-burk plot analysis; conditions: Homo sapiens
Outline: (§4)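 Kinetics: inhibitor at 0.0625, 0.125, 0.3 and 0.4 mM crossed with p-nitrophenyl-R-D-maltoside at 0.1, 0.2, 0.4, 0.8 and 1.0 mM. Enzyme dissolved in deionized water, 0.2 mg/mL per well. PIPES buffer, pH 7.0, 30 min at 25 °C. Absorbance read on a plate reader. Vmax, Km, AICc and R² obtained by enzyme-kinetic graph fitting.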

[20] = tested on: O=C(c1cccc(Cl)c1)n1nnc2cc(Cl)c(Cl)cc21; experiment: as §3; conditions: Homo sapiens; outline: as §4
[21] = tested on: O=C(Cn1nnc2ccccc21)c1ccc(Cl)cc1; experiment: as §3; conditions: Homo sapiens; outline: as §4
[22] = tested on: O=C(c1ccc(F)cc1)n1nnc2ccccc21; experiment: as §3; conditions: Homo sapiens; outline: as §4
[23] = tested on: Cc1cc2nnn(CC(=O)c3ccc(Cl)c(Cl)c3)c2cc1C; experiment: as §3; conditions: Homo sapiens; outline: as §4
[24] = tested on: O=C(Cn1nnc2ccccc21)c1cccc(Br)c1; experiment: as §3; conditions: Homo sapiens; outline: as §4
[25] = tested on: O=C(c1ccc([N+](=O)[O-])cc1)n1nnc2ccccc21; experiment: as §3; conditions: Homo sapiens; outline: as §4
[26] = tested on: COc1ccc(C(=O)Cn2nnc3cc(C)c(C)cc32)cc1; experiment: as §3; conditions: Homo sapiens; outline: as §4
[27] = tested on: COc1ccc(C(=O)n2nnc3ccccc32)cc1; experiment: as §3; conditions: Homo sapiens; outline: as §4
[28] = tested on: Cc1cc2nnn(CC(=O)c3ccc(Cl)cc3)c2cc1C; experiment: (§5) Competitive inhibition of alpha-amylase (unknown origin) assessed as substrate Vmax using p-nitrophenyl-R-D-maltoside as substrate incubated for 30 mins by ELISA-based Lineweaver-burk plot analysis; conditions: Homo sapiens; outline: as §4
[29] = tested on: O=C(c1cccc(Cl)c1)n1nnc2cc(Cl)c(Cl)cc21; experiment: as §5; conditions: Homo sapiens; outline: as §4
[30] = tested on: O=C(Cn1nnc2ccccc21)c1ccc(Cl)cc1; experiment: as §5; conditions: Homo sapiens; outline: as §4
[31] = tested on: O=C(c1ccc(F)cc1)n1nnc2ccccc21; experiment: as §5; conditions: Homo sapiens; outline: as §4
[32] = tested on: Cc1cc2nnn(CC(=O)c3ccc(Cl)c(Cl)c3)c2cc1C; experiment: as §5; conditions: Homo sapiens; outline: as §4
[33] = tested on: O=C(Cn1nnc2ccccc21)c1cccc(Br)c1; experiment: as §5; conditions: Homo sapiens; outline: as §4
[34] = tested on: O=C(c1ccc([N+](=O)[O-])cc1)n1nnc2ccccc21; experiment: as §5; conditions: Homo sapiens; outline: as §4
[35] = tested on: COc1ccc(C(=O)Cn2nnc3cc(C)c(C)cc32)cc1; experiment: as §5; conditions: Homo sapiens; outline: as §4
[36] = tested on: COc1ccc(C(=O)n2nnc3ccccc32)cc1; experiment: as §5; conditions: Homo sapiens; outline: as §4

IC50 (Alpha glucosidase)	IC50 (Alpha amylase)	Compound	also measured
2.99 µM	2.98 µM	COc1ccc(C(=O)n2nnc3ccccc32)cc1	
3 µM	2.99 µM	O=C(c1cccc(Cl)c1)n1nnc2cc(Cl)c(Cl)cc21	
2.21 µM	2.12 µM	Cc1cc2nnn(CC(=O)c3ccc(Cl)cc3)c2cc1C	
5.23 µM	5 µM	O=C(c1c(F)cccc1F)n1nnc2ccccc21	
3.2 µM	3.13 µM	O=C(c1ccc(Br)cc1)n1nnc2ccccc21	
4.79 µM	4.77 µM	COc1ccccc1C(=O)n1nnc2ccccc21	
5.29 µM	5.38 µM	O=C(c1ccccc1)n1nnc2ccccc21	
4.1 µM	4.08 µM	Cc1cc(C(=O)n2nnc3ccccc32)ccc1[N+](=O)[O-]	
3.47 µM	3.51 µM	O=C(Cn1nnc2ccccc21)c1cccc(Cl)c1Cl	
3.3 µM	3.21 µM	Cc1cc2nnn(CC(=O)c3ccccc3O)c2cc1C	
2.79 to 4.41 µM	2.76 to 4.35 µM	O=C(Cn1nnc2ccccc21)c1ccc(Br)cc1	
4.5 µM	4.42 µM	COc1ccc(C(=O)Cn2nnc3ccccc32)cc1	
2.04 µM	2 µM	Cc1cc2nnn(CC(=O)c3ccc(Cl)c(Cl)c3)c2cc1C	

More lines, now with the values behind:

Compound	IC50 (Alpha glucosidase)	IC50 (Alpha amylase)	also measured
Cc1cc(C(=O)n2nnc3ccccc32)cc(C)c1C	4.23 µM	4.12 µM	
Alpha glucosidase (Homo sapiens) (from UniProt O43451+P10253+P14410+Q2M2H8)			Km [1]: 260 µM; Km [2]: 200 µM; Km [3]: 250 µM; Km [4]: 250 µM; Km [5]: 240 µM; Km [6]: 240 µM; Km [7]: 200 µM; Km [8]: 210 µM; Km [9]: 200 µM; Vmax [10]: 618 µM/min; Vmax [11]: 612 µM/min; Vmax [12]: 601 µM/min; Vmax [13]: 620 µM/min; Vmax [14]: 620 µM/min; Vmax [15]: 621 µM/min; Vmax [16]: 612 µM/min; Vmax [17]: 620 µM/min; Vmax [18]: 602 µM/min
Cc1ccc(C(=O)Cn2nnc3ccccc32)cc1	4.78 µM	4.56 µM	
O=C(c1ccccc1)n1nnc2cc(Cl)c(Cl)cc21	3.7 µM	3.66 µM	
Cc1cccc(C(=O)n2nnc3ccccc32)c1	4.42 µM	4.3 µM	
O=C(c1ccc(F)cc1)n1nnc2ccccc21	2.82 µM	2.8 µM	
O=C(Cn1nnc2ccccc21)c1ccccc1O	4.87 µM	4.9 µM	
O=C(Cn1nnc2ccccc21)c1ccc(Cl)cc1	2.5 µM	2.41 µM	
CCCCOc1ccc(C(=O)n2nnc3ccccc32)cc1	5.6 µM	5.4 µM	
O=C(Cn1nnc2ccccc21)c1ccccc1	4.91 µM	4.89 µM	
O=C(c1ccc([N+](=O)[O-])cc1)n1nnc2ccccc21	2.97 µM	2.92 µM	
Cc1cc2nnn(C(=O)c3ccccc3)c2cc1C	3.4 µM	3.32 µM	
Alpha amylase (Homo sapiens) (from UniProt P0DUB6)			Km [19]: 180 µM; Km [20]: 200 µM; Km [21]: 200 µM; Km [22]: 190 µM; Km [23]: 240 µM; Km [24]: 210 µM; Km [25]: 200 µM; Km [26]: 200 µM; Km [27]: 210 µM; Vmax [28]: 514 µM/min; Vmax [29]: 514 µM/min; Vmax [30]: 527 µM/min; Vmax [31]: 522 µM/min; Vmax [32]: 593 µM/min; Vmax [33]: 512 µM/min; Vmax [34]: 512 µM/min; Vmax [35]: 505 µM/min; Vmax [36]: 554 µM/min
O=C(Cn1nnc2ccccc21)c1ccc(-c2ccccc2)cc1	4.98 µM	4.92 µM	
O=C(c1ccc(F)c(F)c1Cl)n1nnc2ccccc21	5.63 µM	5.72 µM	
O=C(Cn1nnc2ccccc21)c1ccc(Cl)c(Cl)c1	3.9 µM	3.89 µM	
O=C(Cn1nnc2ccccc21)c1cccc([N+](=O)[O-])c1	4 µM	4.02 µM	
Cc1ccc(C(=O)n2nnc3ccccc32)cc1C	4.8 µM	4.73 µM	
Nc1cc(C(=O)n2nnc3ccccc32)ccc1Cl	4.32 µM	4.28 µM	
COc1ccc(C(=O)Cn2nnc3cc(C)c(C)cc32)cc1	2.6 µM	2.51 µM	
Cc1ccc(C(=O)n2nnc3cc(Cl)c(Cl)cc32)cc1C	3.82 µM	3.66 µM	
Cc1cc2nnn(CC(=O)c3ccccc3)c2cc1C	3.41 µM	3.53 µM	
O=C(Cn1nnc2ccccc21)c1cccc(Br)c1	4.41 µM	4.35 µM	
